Measurements taken from ChEMBL document CHEMBL4385592, “4-Imidazo[2,1-b]thiazole-1,4-DHPs and neuroprotection: preliminary study in hits searching” (Eur J Med Chem, 2019).

Assays:
[1] = biological target: T1, Voltage-gated L-type calcium channel (Homo sapiens, UniProt Q13936+Q13698+Q01668+O60840); assay: (§1) Inhibition of voltage-dependent L-type calcium channel in human U373MG cells assessed as protection against oxygen glucose deprivation/reperfusion-induced injury by measuring recovery of cell viability at 1 uM administered at onset of reperfusion period measured after 16 hrs by alamar blue assay relative to control; format: cell-based
Outline: (§2)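 U-373 MG astrocytoma cells seeded at 30000 cells/ml and grown 24 or 48 h (37 °C/5% CO2). OGD: 24 h at 37 °C in glucose-free DMEM pre-bubbled with 95% N2/5% CO2, in a sealed nitrogen-flushed chamber. Then 16 h reperfusion in normal medium; compounds added at reperfusion, diluted from DMSO stock (DMSO ≤0.1%). Viability by alamarBlue, 4 h at 37 °C, fluorescence ex 530–560/em 590 nm. Expressed as % recovery from injury, mean ± S.E. of ≥3 experiments in sixuplicate.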

[2] = biological target: T1, Voltage-gated L-type calcium channel; assay: as §1, with “at 20” for “at 1”; format: cell-based; outline: as §2
[3] = biological target: T1, Voltage-gated L-type calcium channel; assay: Inhibition of voltage-dependent L-type calcium channel in human SH-SY5Y cells assessed as protection against glutamate-induced excitotoxicity by measuring recovery of cell viability at 1 uM measured after 24 hrs by alamar blue-based fluorescence method relative to control
[4] = biological target: T1, Voltage-gated L-type calcium channel; assay: Inhibition of voltage-dependent L-type calcium channel in human SH-SY5Y cells assessed as protection against glutamate-induced excitotoxicity by measuring recovery of cell viability at 20 uM measured after 24 hrs by alamar blue-based fluorescence method relative to control
Left cardiac atrium [5] = assay: Negative inotropic activity in guinea pig left atrium assessed as decrease in developed tension at 5 x 10^-5 M relative to control; format: ADME, tissue-based, Cavia porcellus; design: scale not given: the % may be the effect or the level left; settings: 50 µM
Right cardiac atrium [6] = assay: Negative inotropic activity in guinea pig right atrium assessed as decrease in developed tension at 10^-5 M relative to control; format: ADME, tissue-based, Cavia porcellus; design: scale not given: the % may be the effect or the level left; settings: 10 µM
Left cardiac atrium [7] = assay: Negative inotropic activity in guinea pig left atrium assessed as decrease in developed tension at 0.001 to 100 uM relative to control; format: ADME, tissue-based; settings: Cavia porcellus
Right cardiac atrium [8] = assay: Negative chronotropic activity in guinea pig spontaneously beating right atrium assessed as decrease in atrial rate at 5 x 10^-5 M relative to control; format: tissue-based, Cavia porcellus; design: scale not given: the % may be the effect or the level left; settings: 50 µM
Aorta [9] = assay: Inhibition of calcium-induced contraction in K+-depolarized guinea pig aortic strips at 10^-4 M relative to control; format: tissue-based; settings: Cavia porcellus
[10] = tested on: Left cardiac atrium (Cavia porcellus); assay: Negative inotropic activity in guinea pig left atrium assessed as decrease in developed tension
Left cardiac atrium [11] = assay: Negative inotropic activity in guinea pig left atrium assessed as decrease in developed tension at 10^-4 M relative to control; format: ADME, tissue-based, Cavia porcellus; design: scale not given: the % may be the effect or the level left; settings: 100 µM
Right cardiac atrium [12] = assay: Negative inotropic activity in guinea pig right atrium assessed as decrease in developed tension at 10^-4 M relative to control; format: ADME, tissue-based, Cavia porcellus; design: scale not given: the % may be the effect or the level left; settings: 100 µM
Right cardiac atrium [13] = assay: Negative chronotropic activity in guinea pig spontaneously beating right atrium assessed as decrease in atrial rate at 10^-4 M relative to control; format: ADME, tissue-based, Cavia porcellus; design: scale not given: the % may be the effect or the level left; settings: 100 µM
Left cardiac atrium [14] = assay: Negative inotropic activity in guinea pig left atrium assessed as decrease in developed tension at 10^-5 M relative to control; design: scale not given: the % may be the effect or the level left; settings: 10 µM
Right cardiac atrium [15] = assay: Negative inotropic activity in guinea pig right atrium assessed as decrease in developed tension at 5 x 10^-5 M relative to control; format: ADME, tissue-based, Cavia porcellus; design: scale not given: the % may be the effect or the level left; settings: 50 µM
Right cardiac atrium [16] = assay: Negative chronotropic activity in guinea pig spontaneously beating right atrium assessed as decrease in atrial rate at 10^-5 M relative to control; format: ADME, tissue-based, Cavia porcellus; design: scale not given: the % may be the effect or the level left; settings: 10 µM
Aorta [17] = assay: Inhibition of calcium-induced contraction in K+-depolarized guinea pig aortic strips at 10^-5 M relative to control; format: tissue-based; settings: Cavia porcellus
Right cardiac atrium [18] = assay: Negative inotropic activity in guinea pig right atrium assessed as decrease in developed tension at 10^-7 M relative to control; format: ADME, tissue-based, Cavia porcellus; design: scale not given: the % may be the effect or the level left; settings: 0.1 µM
Right cardiac atrium [19] = assay: Negative chronotropic activity in guinea pig spontaneously beating right atrium assessed as decrease in atrial rate at 5 x 10^-7 M relative to control; format: ADME, tissue-based, Cavia porcellus; design: scale not given: the % may be the effect or the level left; settings: 0.5 µM
Right cardiac atrium [20] = assay: Negative chronotropic activity in guinea pig spontaneously beating right atrium assessed as decrease in atrial rate; format: tissue-based; settings: Cavia porcellus
[21] = Selectivity ratio of EC50 for negative chronotropic activity in guinea pig spontaneously beating right atrium to EC50 for negative inotropic activity in guinea pig left atrium; format: ADME, tissue-based, Cavia porcellus
Left cardiac atrium [22] = assay: Negative inotropic activity in guinea pig left atrium assessed as decrease in developed tension at 5 x 10^-6 M relative to control; format: ADME, tissue-based, Cavia porcellus; design: scale not given: the % may be the effect or the level left; settings: 5 µM
Right cardiac atrium [23] = assay: Negative chronotropic activity in guinea pig spontaneously beating right atrium assessed as decrease in atrial rate at 5 x 10^-6 M relative to control; format: ADME, tissue-based, Cavia porcellus; design: scale not given: the % may be the effect or the level left; settings: 5 µM
[24] = biological target: T2, Voltage-gated L-type calcium channel (Rattus norvegicus, UniProt P22002+Q02485+P27732); assay: as §1, with “Wistar rat brain slices” for “human U373MG cells”, “LDH release” for “cell viability”, “20” for “1”, “90 mins” for “16 hrs”, “spectrophotometric” for “alamar blue”; design: scale not given: the % may be the effect or the level left; settings: 1.5 h
[25] = biological target: T2, Voltage-gated L-type calcium channel; assay: as §1, with “Wistar rat brain slices” for “human U373MG cells”, “edema formation” for “cell viability”, “20” for “1”, “90 mins” for “16 hrs by alamar blue assay”; design: scale not given: the % may be the effect or the level left; settings: 1.5 h
Right cardiac atrium [26] = assay: Negative chronotropic activity in guinea pig spontaneously beating right atrium assessed as decrease in atrial rate at 10^-7 M relative to control; format: ADME, tissue-based, Cavia porcellus; design: scale not given: the % may be the effect or the level left; settings: 0.1 µM
Aorta [27] = assay: Inhibition of calcium-induced contraction in K+-depolarized guinea pig aortic strips at 5 x 10^-6 M relative to control; format: tissue-based; settings: Cavia porcellus
Aorta [28] = assay: Inhibition of calcium-induced contraction in K+-depolarized guinea pig aortic strips; format: ADME, tissue-based; settings: Cavia porcellus
Left cardiac atrium [29] = assay: Negative inotropic activity in guinea pig left atrium assessed as decrease in developed tension at 5 x 10^-7 M relative to control; format: ADME, tissue-based, Cavia porcellus; design: scale not given: the % may be the effect or the level left; settings: 0.5 µM
Right cardiac atrium [30] = assay: Negative chronotropic activity in guinea pig right atrium assessed as decrease in atrial rate at 5 x 10^-6 M relative to control; design: scale not given: the % may be the effect or the level left; settings: 5 µM
Right cardiac atrium [31] = assay: Negative chronotropic activity in guinea pig spontaneously beating right atrium assessed as decrease in atrial rate at 10^-6 M relative to control; format: ADME, tissue-based, Cavia porcellus; design: scale not given: the % may be the effect or the level left; settings: 1 µM
Aorta [32] = assay: Inhibition of calcium-induced contraction in K+-depolarized guinea pig aortic strips at 10^-7 M relative to control; format: tissue-based; settings: Cavia porcellus

| Structure (SMILES) | Activity [1] | Activity [2] | Activity [3] | Activity [4] | EC50 (Left cardiac atrium [7]) | inhibition at 100 µM (Aorta [9]) | EC50 [10] | EC50 (Right cardiac atrium [20]) | Ratio EC50 [21] | Activity [24] | Activity [25] | other results |
| --- | --- | --- | --- | --- | --- | --- | --- | --- | --- | --- | --- | --- |
| CCOC(=O)C1=C(C)NC(C)=C(C(=O)OCC)C1c1c(-c2cc([N+](=O)[O-])c(Cl)cc2Cl)nc2sc(Cl)cn12 | 16.5% | 15.4% | 40.8% | 40.7% | 81 nM | 17% | 220 nM |  |  |  |  | Activity (Left cardiac atrium [5]): 86%; Activity (Right cardiac atrium [6]): 82%; Activity (Right cardiac atrium [8]): 37% |
| CCOC(=O)C1=C(C)NC(C)=C(C(=O)OCC)C1c1c(-c2ccc([N+](=O)[O-])cc2)nc2sc(Cl)cn12 | 10.3% | 26.1% | < 5% | < 5% | 1370 nM | 12% | 2170 nM |  |  |  |  | Activity (Left cardiac atrium [11]): 74%; Activity (Right cardiac atrium [12]): 79%; Activity (Right cardiac atrium [13]): 25% |
| CCOC(=O)C1=C(C)NC(C)=C(C(=O)OCC)C1c1c(-c2ccc(OC(F)(F)F)cc2)nc2sc(Br)cn12 | 14.2% | 23.8% | < 5% | 49.8% | 93 nM |  | 1000 nM |  |  |  |  | Activity (Left cardiac atrium [14]): 62%; Activity (Right cardiac atrium [15]): 85%; Activity (Right cardiac atrium [16]): 35%; inhibition at 10 µM (Aorta [17]): 5% |
| CCOC(=O)C1=C(C)NC(C)=C(C(=O)OCC)C1c1c(-c2ccc(Cl)cc2)nc2sccn12 | < 5% | < 5% | 6.8% | 44.4% | 97 nM | 43% | 19 nM |  |  |  |  | Activity (Left cardiac atrium [11]): 61%; Activity (Right cardiac atrium [18]): 79%; Activity (Right cardiac atrium [19]): 38% |
| COC(=O)C1=C(C)NC(C)=C(C(=O)OC)C1c1c(-c2cc(Br)c(OC)cc2OC)nc2sccn12 | < 5% | < 5% | < 5% | < 5% | 300 nM | 34% |  | 1670 nM | 25 to 56 |  |  | Activity (Left cardiac atrium [22]): 63%; Activity (Right cardiac atrium [23]): 74% |
| CCOC(=O)C1=C(C)NC(C)=C(C(=O)OCC)C1c1c(-c2ccc(Br)c([N+](=O)[O-])c2)nc2sccn12 | < 5% | 32.4% | < 5% | 59.2% | 1270 nM |  |  | 4.3 nM |  | < 5% | < 5% | Activity (Left cardiac atrium [5]): 53%; Activity (Right cardiac atrium [26]): 90%; inhibition at 5 µM (Aorta [27]): 41% |
| CCOC(=O)C1=C(C)NC(C)=C(C(=O)OCC)C1c1c(-c2cc(F)c(F)cc2F)nc2sccn12 | 7.4% | 30.6% | < 5% | 54.7% | 160 nM | 62% |  | 1240 nM | < 10 | < 5% | < 5% | Activity (Left cardiac atrium [14]): 78%; Activity (Right cardiac atrium [23]): 93%; IC50 (Aorta [28]): 5570 nM |
| CCOC(=O)C1=C(C)NC(C)=C(C(=O)OCC)C1c1c(-c2ccc([N+](=O)[O-])cc2)nc2sc(F)cn12 | 22.2% | 28.5% | 28.8% | 51.1% | 24 nM | 13% | 77 nM |  |  | 23.3% | 76.4% | Activity (Left cardiac atrium [29]): 78%; Activity (Right cardiac atrium [16]): 20%; Activity (Right cardiac atrium [30]): 67% |
| COC(=O)C1=C(C)NC(C)=C(C(=O)OC)C1c1ccccc1[N+](=O)[O-] [NIFEDIPINE] | 34.4% | 73.7% | 55% | 101.6% |  |  |  | 39 nM |  |  |  | Activity ([24]; Brain): 72.3%; Activity ([25]; Brain): 95.7%; Activity (Left cardiac atrium [14]; Left cardiac atrium): 97%; Activity (Right cardiac atrium [26]): 85% |
| CCOC(=O)C1=C(C)NC(C)=C(C(=O)OCC)C1c1c(-c2cc(OC)ccc2OC)nc2sc(Br)cn12 | < 5% | 29.32% | < 5% | 57.6% | 26 nM | 22% |  | 120 nM | < 10 | < 5% | < 5% | Activity (Left cardiac atrium [22]): 69%; Activity (Right cardiac atrium [31]): 94% |
| CCOC(=O)C1=C(C)NC(C)=C(C(=O)OCC)C1c1c(-c2ccc(F)cc2)nc2sccn12 | 36.6% | 43.6% | 42.6% | 59.3% | 64 nM |  |  | 1650 nM | 25 to 56 | 72.4% | 89.4% | Activity (Left cardiac atrium [22]): 79%; Activity (Right cardiac atrium [19]): 91%; inhibition at 0.1 µM (Aorta [32]): 6% |
| CCOC(=O)C1=C(C)NC(C)=C(C(=O)OCC)C1c1c(-c2ccc(F)c(F)c2)nc2sccn12 | < 5% | < 5% | 37.4% | 50.7% | 21 nM | 14% |  | 100 nM | < 10 | 20.5% | 80.5% | Activity (Left cardiac atrium [29]): 83%; Activity (Right cardiac atrium [31]): 77% |
